Measurements reported in ChEMBL document CHEMBL3091303, “1,3-Dialkyl-substituted tetrahydropyrimido[1,2-f]purine-2,4-diones as multiple target drugs for the potential treatment of neurodegenerative diseases” (Bioorg Med Chem, 2013).

Key:
Adenosine receptor A2a [1] = target: T1, Adenosine receptor A2a (Homo sapiens, UniProt P29274); assay: Binding affinity to human adenosine A2A receptor
Adenosine receptor A2a [2] = target: T1, Adenosine receptor A2a; assay: Displacement of [3H]MSX-2 from human adenosine A2A receptor expressed in CHO cells; assay type: cell-based
Procedure, shortened: (§1)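 Radioligand binding to human receptors recombinantly expressed in Chinese hamster ovary (CHO) cells. Results are Ki, or % inhibition of radioligand binding at the indicated concentration.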

Adenosine receptor A2a [3] = target: Adenosine receptor A2a (Rattus norvegicus, UniProt P30543); assay: Displacement of [3H]MSX-2 from adenosine A2A receptor in rat brain striatum; assay type: tissue-based
Adenosine receptor A2a (Rattus norvegicus, UniProt P30543), sequence (P30543 whole entry): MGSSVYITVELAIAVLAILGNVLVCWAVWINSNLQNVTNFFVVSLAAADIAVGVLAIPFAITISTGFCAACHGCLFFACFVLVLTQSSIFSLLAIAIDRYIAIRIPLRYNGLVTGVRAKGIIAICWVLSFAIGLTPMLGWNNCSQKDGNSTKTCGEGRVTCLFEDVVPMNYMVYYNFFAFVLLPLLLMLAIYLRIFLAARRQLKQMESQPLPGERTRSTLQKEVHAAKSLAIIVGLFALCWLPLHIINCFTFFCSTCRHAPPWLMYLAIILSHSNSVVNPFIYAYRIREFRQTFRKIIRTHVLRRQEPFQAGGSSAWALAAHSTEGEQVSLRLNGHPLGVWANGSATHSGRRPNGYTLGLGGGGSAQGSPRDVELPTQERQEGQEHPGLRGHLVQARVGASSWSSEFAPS

[4] = Ratio of Ki for human adenosine A1 receptor to Ki for adenosine A1 receptor in rat brain cortex; assay type: tissue-based
Adenosine receptor A3 = target: T2, Adenosine receptor A3 (Homo sapiens, UniProt P0DMS8); assay: Displacement of [3H]PSB-11 from human adenosine A3 receptor expressed in CHO cells; assay type: cell-based
T2 sequence (P0DMS8 whole entry): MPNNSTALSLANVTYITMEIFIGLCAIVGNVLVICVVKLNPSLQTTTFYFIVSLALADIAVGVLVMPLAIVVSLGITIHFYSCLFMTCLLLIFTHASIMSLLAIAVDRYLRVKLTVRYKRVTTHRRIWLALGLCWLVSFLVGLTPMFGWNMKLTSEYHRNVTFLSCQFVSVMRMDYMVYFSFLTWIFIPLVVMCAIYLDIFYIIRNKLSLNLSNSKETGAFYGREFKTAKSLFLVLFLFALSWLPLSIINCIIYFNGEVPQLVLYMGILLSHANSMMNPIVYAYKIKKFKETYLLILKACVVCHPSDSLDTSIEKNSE

[5] = target: T3, Adenosine receptor A3 (Homo sapiens) (UniProt P0DMS8); assay: Displacement of [3H]PSB-11 from human adenosine A3 receptor expressed in CHO cells relative to control; assay type: cell-based; set-up: concentration or dose not given beside the values; settings: concentration not given here
T3 sequence (whole entry): T2 sequence (P0DMS8 whole entry)

[6] = target: T4, MAO-B (amine oxidase [flavin-containing] B) (Homo sapiens, UniProt P27338); assay: Inhibition of human MAO-B at 10 uM relative to control
T4 sequence (P27338 whole entry): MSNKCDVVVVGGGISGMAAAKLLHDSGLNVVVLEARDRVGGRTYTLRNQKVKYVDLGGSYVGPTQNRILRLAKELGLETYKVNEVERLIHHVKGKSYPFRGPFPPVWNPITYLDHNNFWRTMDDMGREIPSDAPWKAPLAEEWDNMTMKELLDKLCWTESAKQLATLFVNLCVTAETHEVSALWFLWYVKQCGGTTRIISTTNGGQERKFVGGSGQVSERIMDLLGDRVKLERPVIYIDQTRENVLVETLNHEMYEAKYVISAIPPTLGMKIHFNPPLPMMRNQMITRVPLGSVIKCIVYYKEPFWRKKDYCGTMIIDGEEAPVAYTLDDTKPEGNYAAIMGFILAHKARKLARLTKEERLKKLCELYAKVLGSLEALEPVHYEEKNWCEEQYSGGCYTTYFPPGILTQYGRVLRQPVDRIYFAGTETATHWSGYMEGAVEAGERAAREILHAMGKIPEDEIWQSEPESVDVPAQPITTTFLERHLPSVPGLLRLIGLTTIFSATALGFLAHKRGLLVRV
Procedure, shortened: (§2)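 Human MAO-A and MAO-B inhibition, screened first at a test concentration of 10 µM.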

Adenosine receptor A1 [7] = target: T5, Adenosine receptor A1 (Homo sapiens, UniProt P30542); assay: Displacement of [3H]CCPA from human adenosine A1 receptor expressed in CHO cells; assay type: cell-based; procedure, shortened: as §1
T5 sequence (P30542 whole entry): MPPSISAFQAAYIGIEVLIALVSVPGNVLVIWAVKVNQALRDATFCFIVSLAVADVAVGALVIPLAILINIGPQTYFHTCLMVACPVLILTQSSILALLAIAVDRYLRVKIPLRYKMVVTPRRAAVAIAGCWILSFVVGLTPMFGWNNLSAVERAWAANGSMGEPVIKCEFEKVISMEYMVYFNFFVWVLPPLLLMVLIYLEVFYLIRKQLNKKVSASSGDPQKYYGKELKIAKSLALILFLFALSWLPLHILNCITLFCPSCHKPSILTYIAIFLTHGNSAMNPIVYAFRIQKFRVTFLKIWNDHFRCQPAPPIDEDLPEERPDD

Adenosine receptor A1 [8] = target: T6, Adenosine receptor A1 (Rattus norvegicus, UniProt P25099); assay: Displacement of [3H]CCPA from adenosine A1 receptor in rat brain cortex; assay type: tissue-based
T6 sequence (P25099 whole entry): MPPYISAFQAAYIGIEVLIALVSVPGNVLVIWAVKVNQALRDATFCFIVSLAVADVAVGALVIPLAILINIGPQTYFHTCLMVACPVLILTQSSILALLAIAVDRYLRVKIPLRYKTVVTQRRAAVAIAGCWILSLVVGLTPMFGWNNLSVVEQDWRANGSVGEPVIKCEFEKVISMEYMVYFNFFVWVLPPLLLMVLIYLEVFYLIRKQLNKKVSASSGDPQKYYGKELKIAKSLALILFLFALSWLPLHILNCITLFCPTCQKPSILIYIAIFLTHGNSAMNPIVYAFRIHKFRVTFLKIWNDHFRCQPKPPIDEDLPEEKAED
Procedure, shortened: (§3)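 Radioligand binding to rat A1 receptors in rat brain cortical membrane preparations. Values are given as Ki, or as % inhibition of radioligand binding at the indicated concentration.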

[9] = target: T7, Amine oxidase [flavin-containing] B (Homo sapiens, UniProt P27338); assay: Inhibition of human MAO-B
T7 sequence (P27338 whole entry): T4 sequence (P27338 whole entry)

Adenosine receptor A2b = target: T8, Adenosine receptor A2b (Homo sapiens, UniProt P29275); assay: Displacement of [3H]PSB-603 from human adenosine A2B receptor
T8 sequence (P29275 whole entry): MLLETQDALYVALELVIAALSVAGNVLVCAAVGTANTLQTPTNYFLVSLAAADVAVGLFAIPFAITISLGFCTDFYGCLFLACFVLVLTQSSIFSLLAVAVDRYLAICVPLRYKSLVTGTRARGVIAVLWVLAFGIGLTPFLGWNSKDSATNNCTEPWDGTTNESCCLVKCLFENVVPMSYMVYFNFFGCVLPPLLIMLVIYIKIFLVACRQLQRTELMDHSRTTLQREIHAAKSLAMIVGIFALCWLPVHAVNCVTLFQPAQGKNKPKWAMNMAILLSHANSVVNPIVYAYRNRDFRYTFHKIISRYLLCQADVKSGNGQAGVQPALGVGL

[10] = target: T9, Adenosine receptor A2b (Homo sapiens) (UniProt P29275); assay: Displacement of [3H]PSB-603 from human adenosine A2B receptor relative to control; set-up: concentration or dose not given beside the values; settings: concentration not given here
T9 sequence (whole entry): T8 sequence (P29275 whole entry)

[11] = target: T10, Adenosine receptor A1 (Homo sapiens) (UniProt P30542); assay: Displacement of [3H]CCPA from human adenosine A1 receptor expressed in CHO cells relative to control; assay type: cell-based; settings: concentration not given here; procedure, shortened: as §1
T10 sequence (whole entry): T5 sequence (P30542 whole entry)

Rattus norvegicus = organism: Rattus norvegicus; assay: Selectivity ratio of Ki for adenosine A2A receptor in rat brain striatum to Ki for adenosine A1 receptor in rat brain cortex; assay type: tissue-based
[12] = test system: Adenosine receptor A1/A2A (Homo sapiens); assay: Selectivity ratio of Ki for human adenosine A1 receptor to Ki for human adenosine A2A receptor
[13] = target: T11, MAO-A (amine oxidase [flavin-containing] A) (Homo sapiens, UniProt P21397); assay: Inhibition of human MAO-A at 10 uM relative to control; procedure, shortened: as §2
T11 sequence (P21397 whole entry): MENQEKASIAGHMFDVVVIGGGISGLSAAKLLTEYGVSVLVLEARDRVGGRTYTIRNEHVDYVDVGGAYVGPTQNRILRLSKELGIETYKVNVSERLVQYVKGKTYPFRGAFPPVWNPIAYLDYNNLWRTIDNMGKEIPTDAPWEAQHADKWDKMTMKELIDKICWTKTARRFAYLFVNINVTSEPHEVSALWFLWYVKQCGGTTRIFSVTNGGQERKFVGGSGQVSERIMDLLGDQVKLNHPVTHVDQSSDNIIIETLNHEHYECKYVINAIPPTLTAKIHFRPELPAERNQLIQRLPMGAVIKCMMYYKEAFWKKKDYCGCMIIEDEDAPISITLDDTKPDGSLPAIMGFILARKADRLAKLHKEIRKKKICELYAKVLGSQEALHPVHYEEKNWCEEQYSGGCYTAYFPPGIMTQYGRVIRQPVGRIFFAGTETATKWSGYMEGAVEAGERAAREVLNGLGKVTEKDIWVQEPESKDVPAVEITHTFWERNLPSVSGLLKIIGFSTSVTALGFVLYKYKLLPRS

[14] = target: T12, Amine oxidase [flavin-containing] A (Homo sapiens, UniProt P21397); assay: Inhibition of human MAO-A; procedure, shortened: as §2
T12 sequence (P21397 whole entry): T11 sequence (P21397 whole entry)

[15] = target: T13, Adenosine receptor A1 (Rattus norvegicus) (UniProt P25099); assay: Displacement of [3H]CCPA from adenosine A1 receptor in rat brain cortex relative to control; assay type: tissue-based; set-up: concentration or dose not given beside the values; settings: concentration not given here; procedure, shortened: as §3
T13 sequence (whole entry): T6 sequence (P25099 whole entry)

T1 sequence (P29274 whole entry): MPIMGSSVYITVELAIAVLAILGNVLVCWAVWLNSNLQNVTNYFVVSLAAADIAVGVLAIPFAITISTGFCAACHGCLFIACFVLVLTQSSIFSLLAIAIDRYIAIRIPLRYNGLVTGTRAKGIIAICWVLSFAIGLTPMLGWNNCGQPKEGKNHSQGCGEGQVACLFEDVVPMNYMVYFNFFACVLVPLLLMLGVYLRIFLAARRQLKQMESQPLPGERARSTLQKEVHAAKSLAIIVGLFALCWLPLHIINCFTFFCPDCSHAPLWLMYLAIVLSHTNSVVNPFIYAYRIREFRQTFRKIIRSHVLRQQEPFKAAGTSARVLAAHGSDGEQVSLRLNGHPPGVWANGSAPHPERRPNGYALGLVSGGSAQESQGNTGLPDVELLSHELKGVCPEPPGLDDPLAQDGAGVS

Compound	Ki (Adenosine receptor A2a [1]) [nM]	Ki (Adenosine receptor A2a [2]) [nM]	Ki (Adenosine receptor A2a [3]) [nM]	Ratio Ki [4]	Ki (Adenosine receptor A3) [nM]	inhibition [5] [%]	inhibition at 10 µM [6] [%]	Ki (Adenosine receptor A1 [7]) [nM]	Ki (Adenosine receptor A1 [8]) [nM]	IC50 [9] [nM]	Ki (Adenosine receptor A2b) [nM]	inhibition [10] [%]	inhibition [11] [%]	Ratio Ki (Rattus norvegicus)	Ratio Ki [12]	inhibition at 10 µM [13] [%]	IC50 [14] [nM]	inhibition [15] [%]
C#CCn1c(=O)c2c(nc(/C=C/c3cccc(OC)c3)n2C)n(CCCO)c1=O	5.38	5.38																
C#CCn1c(=O)c2c(nc3n2CCCN3CCc2ccccc2)n(C)c1=O		1200	827	18	> 1000	10	2	11600	632	> 10000	> 1000	3						
C#CCn1c(=O)c2c(nc3n2CCCN3c2cccc(Br)c2)n(C)c1=O		284	932		> 10000	34	46	> 10000	313	10000	3860		21	3	> 35			
Cn1c(=O)c2c(nc3n2CCCN3Cc2cccc(Cl)c2)n(C)c1=O		2030	802		15200			> 10000	432	344	> 1000	10	21			2	> 10000	
Cn1c(=O)c2c(nc3n2CCCN3c2ccc(Cl)cc2)n(C)c1=O			1210		> 10000	15	6	10000	≥ 25000	10000	> 1000	10	30			6	> 10000	47
